Bioassay records: PubChem, several laboratories
Shown are actives, neighbours in structure and some others; about 1.7% of the full set was active somewhere.
CSN deneddyl inh: blocks human CSN-mediated cullin deneddylation; Q92905; Purified CSN, SCF-Nedd8-OG deneddylation, fluorescence polarization; inhibition, % at 12.5 µM; 0.38% of 360,000 active; AID 651999;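 active = pattern-corrected inhibition above about 35%, with an unprinted fluorescence ratio check between 0.5 and 1.5, limit read from the data, passing the limit was not always enough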;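 also: 0% = enzyme with substrate and 100% = substrate without enzyme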
Target sequence (Q92905 whole entry, looked up, one chain of several): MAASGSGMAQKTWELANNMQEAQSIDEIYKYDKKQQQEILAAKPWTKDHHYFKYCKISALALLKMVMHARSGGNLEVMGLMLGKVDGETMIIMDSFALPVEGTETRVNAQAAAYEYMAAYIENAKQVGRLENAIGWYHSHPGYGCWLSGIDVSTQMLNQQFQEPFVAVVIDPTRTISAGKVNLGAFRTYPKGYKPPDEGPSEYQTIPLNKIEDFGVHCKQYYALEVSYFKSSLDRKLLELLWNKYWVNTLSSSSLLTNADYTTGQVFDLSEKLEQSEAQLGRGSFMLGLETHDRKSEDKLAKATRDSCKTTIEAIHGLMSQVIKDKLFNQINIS
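Detection – fluorescence polarization · System – HEK293T-derived human Csn5 enzyme · Controls – substrate-only high control, full reaction low control · Timing – 90 min, room temperature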
IDE act: activators of human insulin-degrading enzyme in cells. P14735. HEK cells, FAbeta-B cleavage, fluorescence polarization; 0% vehicle, 100% cell-free pure enzyme wells. activation, % at 5.96 µM. 0.073% of 340,000 active;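 active = activation above the mean of all tested compounds plus 3 SD, set per screening campaign, cut at about 17% in these data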
IDE inh: cellular human IDE inhibition; HEK cells, FAbetaB cleavage, fluorescence polarization; inhibition, % at 5.59 µM; 0.41% of 320,000 active; AID 434962;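 active = percent inhibition above the average of all tested compounds plus 3 SD, set per screening campaign, cut at about 16% in these data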;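 also: IDE supplied by intact live HEK cells; FP after avidin binding of uncleaved biotin substrate so inhibition keeps polarization high; 0% = DMSO wells and 100% = 60 µM reference IDE inhibitor Ii1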
HNF4A DNA FP: change in binding of human HNF4 alpha to DNA | HNF4a-FITC DNA binding, fluorescence polarization, 1 h | 0.3% of 360,000 active | activity change, % at 10 µM; in the data active = activity change above about 30%, passing the limit was not always enough
TPT1 inh: C. albicans TPT1 enzyme inhibition; inhibition, % at 5 µM; recombinant caTPT1, FP RNA substrate dephosphorylation; 0.81% of 300,000 active;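 active = inhibition above the mean of all tested compounds plus 3 SD, set per screening campaign, cut at about 24% in these data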;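 also: plate controls were DMSO alone for no effect and ferristatin control at 100 nM for full effect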
Rpn11 block: Rpn11 (human) deubiquitinase inhibition; AID 588493; 0.59% of 360,000 active; inhibition, % at 20 µM; human 26S proteasome, Ub4-pepOG fluorescence polarization; 20S core pre-blocked with epoxomicin; O00487;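 active = inhibition at 20 µM, scaled to each plate's controls, above about 33%, limit read from the data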
Target sequence (O00487 whole entry, looked up): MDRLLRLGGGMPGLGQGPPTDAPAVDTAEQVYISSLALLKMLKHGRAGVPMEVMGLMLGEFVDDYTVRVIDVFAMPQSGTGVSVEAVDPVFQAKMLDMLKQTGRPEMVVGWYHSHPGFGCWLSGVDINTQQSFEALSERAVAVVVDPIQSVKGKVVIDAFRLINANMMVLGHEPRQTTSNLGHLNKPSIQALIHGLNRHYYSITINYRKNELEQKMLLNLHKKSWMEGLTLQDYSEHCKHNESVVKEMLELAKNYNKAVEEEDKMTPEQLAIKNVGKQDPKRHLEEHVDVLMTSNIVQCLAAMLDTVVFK
* hit, by the source's call; i = inactive; . = not tested or not shown; + = active, no number.

SMILES	CSN deneddyl inh	IDE act	IDE inh	HNF4A DNA FP	TPT1 inh	Rpn11 block
CCCS(=O)(=O)NC(=O)C1(C)CCCN(C(=O)CSc2ccccc2)C1 (stereo not given)	2.9	.	.	-0.3	.	-2.1
COc1ccccc1N1CCN(S(=O)(=O)c2ccc3nc(-c4ccccc4)[nH]c3c2)CC1	-2.9	-24.5	31.9*	2.1	-0.7	3.0
CCCCCCCC(=O)NNC(=O)Cc1ccccc1	-3.2	7.0	1.6	1.5	-0.7	-1.4
O=C(O)CCN1C(=O)/C(=C\c2ccc(-c3nc4ccccc4s3)o2)SC1=S	i	-6.0	0.6	45.4*	40.7*	+
C[C@H](O)CNC(=O)c1[nH]cnc1C(=O)N[C@@H](C)c1ccccc1	-3.1	.	.	-2.4	.	-2.9
Cc1cccc(NC(=S)N/N=C2\CC(C)(C)Oc3ccc(O)cc32)c1	-4.6	2.9	2.1	35.7*	-0.3	2.9
COC(=O)c1c(NC(C)=O)sc2c1CCCCC2	104.3*	0.9	4.3	2.1	-1.1	7.0
CN(C)c1ccc(/C=C/c2cc[n+]([O-])cc2)cc1	.	.	22.1*	.	-11.3	.
COc1ccc(/C=C2\SC(=O)N(CCNC(=O)C3CCN(S(=O)(=O)c4cccs4)CC3)C2=O)cc1	-4.5	2.9	6.6	31.0*	-3.0	-16.0
CC(CCC(C)C(C)(C)C)[C@@H]1CC[C@H]2C3C[C@H](OS(O)(=S)=S)[C@H]4C[C@H](OS(O)(=S)=S)[C@@H](OS(O)(=S)=S)C[C@]4(C)[C@H]3CC[C@]12C (stereo not given in full) (tested in a mixture with another compound)	35.0*	11.4	-10.5	-82.0	.	133.0*
Fc1ccc2nc(N3CCCC3)sc2c1	-6.2	-1.8	4.2	33.9*	-1.5	0.1
C=C1CCCC2OC(CC3=CC4/C(C)=C/CC(C)CC(/C=C(\C)C(O)C5CC(O)C(O)C(CCC(O)/C=C/C(C)=C/CCC6=NCCC(C3)C64C)O5)OC(=O)CC3OC(C(O)C1)C(O)C3O)CC(O)C2O (stereo not given)	5.6	.	.	6.5	.	5.6
CC1CN(S(=O)(=O)c2ccc(C(=O)Nc3nncs3)cc2)CC(C)O1 (stereo not given)	-2.5	25.8*	1.5	1.3	.	2.6
COc1ccc(-c2csc3nc(-c4ccc(C)cc4)oc(=O)c23)cc1OC	-3.3	-0.2	5.8	47.6*	0.8	4.3
Cc1cc(C(=O)Nc2c(C)n(C)n(-c3ccccc3)c2=O)c2ccccc2n1	1.7	8.4	6.4	1.6	-5.7	-5.3
C#CCOCCOCCOCCNc1nc(N2CCN(C(=O)CCCCCCCCCCNC(=O)[C@H](CO)n3cc(CCCSC)nn3)CC2)nc(N2CCN(C(=O)CCCCCCCCCCNC(=O)[C@H](CCCN=C(N)N)n3cc(C[C@@H](C)CC)nn3)CC2)n1	130.6*	54.8*	-2.4	278.6	-2.6	108.1*
Cc1cc(F)ccc1C(O)c1ncc(-c2ccccc2C(F)(F)F)[nH]1 (stereo not given)	-0.3	.	.	1.4	.	-7.1
Cc1ccc(/C=C2/SC(=S)N(C3CCCCC3)C2=O)o1	28.9	-1.7	3.3	33.7*	15.1	101.5*
O=C(NC(Cc1c[nH]c2ccccc12)C(=O)O)OCC1c2ccccc2-c2ccccc21 (stereo not given)	4.2	.	.	4.3	.	1.6
CCOc1ccc(Nc2nc(N)c3ccccc3n2)cc1	4.1	-0.7	.	60.1*	.	1.2
O=C1c2cc(Cl)ccc2OC2(CCNCC2)C12CC(c1ccc(Cl)cc1)=NO2 (stereo not given)	68.4*	4.0	0.7	18.0	-5.7	13.0
COC(=O)c1c(NC(=O)CC2Nc3ccccc3NC2=O)sc(C)c1C (stereo not given)	8.1	0.5	7.0	44.9*	13.6	11.3
O=[N+]([O-])c1ccc(CSc2ccc(S(=O)(=O)N3CCCCCC3)cn2)cc1	-6.6	2.4	.	-3.4	.	-4.5
CCCCC12CN3CCN(CC(C3)/C1=N\NC(=O)Nc1ccccc1)C2	41.9*	-0.4	7.7	3.5	-0.3	-2.6
Clc1cc(Cl)c2nc(N3CCCCC3)sc2c1	2.6	0.8	3.4	-2.3	-1.8	0.6
SMILES	CSN deneddyl inh	IDE act	IDE inh	HNF4A DNA FP	TPT1 inh	Rpn11 block
Cc1ccc(C(=O)Oc2oc(-c3ccccc3)nc2C=Nc2ccc(N(C)C)cc2)cc1	46.6*	1.1	4.5	2.3	20.7	.
N#Cc1c(SCC(=O)Nc2ccc(C(F)(F)F)cc2)sc2c(O)cc(=O)[nH]c12	0.6	-3.1	4.7	0.2	3.6	9.4
CC(Sc1ccccc1)C(=O)NCCc1ccccc1 (stereo not given)	50.5*	1.1	6.1	-2.1	-4.5	3.6
Cc1cc(C=O)c2c(c1)C=CC1(Oc3ccccc3C(=O)N1C)O2 (stereo not given)	.	.	25.2*	.	-11.1	.
Cc1ccc(S(=O)(=O)N2CCN(C(=O)COC(=O)COc3ccc(Cl)cc3C)CC2)c(C)c1	5.2	1.8	.	-3.0	.	0.7
O=C(Nc1ccc(-c2cc3ccccc3oc2=O)c(Cl)c1)c1cccnc1	38.2*	-3.8	-0.5	6.1	2.3	0.6
Cc1[nH]c2ccccc2c1/C=N/Nc1ccc([N+](=O)[O-])cc1S(=O)(=O)Nc1ccc(Cl)cc1	43.8*	6.0	4.8	94.1*	2.4	.
CCOC(=O)c1c(/N=C/N(C)C)sc(C)c1C	4.1	1.5	7.3	0.7	-0.3	8.0
CCN1CCc2c(sc(N)c2C#N)C1	2.7	1.6	0.6	4.3	-1.5	4.8
O=C(Nc1ccc(F)cc1F)NC1CCCCCCC1	1.9	-4.9	.	1.7	.	7.5
Nc1nc(SCC(=O)c2cccs2)n[nH]1	7.9	2.6	-3.4	38.7*	0.2	-11.3
CCOC(=O)C1=CCC(c2ccc(N(CC)CC)cc2)N(S(=O)(=O)c2ccc(C)cc2)C1c1ccc([N+](=O)[O-])cc1 (stereo not given)	1.1	.	.	6.5	.	.
COc1ccc(OC)c(Nc2nc3nonc3nc2N2CCCCC2)c1	10.5	2.3	-3.0	39.5*	-2.2	.
CC1=C(C(=O)OCc2ccccc2)C(c2ccc(Br)cc2)NC(=O)N1CCCCCC(=O)O (stereo not given)	2.8	38.0*	-2.1	-1.1	0.6	-4.2
CC(C)NC(=O)C1(C)CN(S(C)(=O)=O)CC(=O)N1CCOc1ccccc1 (stereo not given)	-0.5	.	.	-1.4	.	.
O=[N+]([O-])c1cccc(/C=C/c2ccc3cccc(O)c3n2)c1	-5.5	5.7	4.2	2.4	-1.2	3.7
COc1ccc(Cc2c(-c3cccc(Cl)c3)nc3c(C)cc(Br)cn23)c(C)c1	3.7	.	.	-2.0	.	-23.5
CC(C)n1cc(/C=N/Nc2ccc(Cl)c(C(=O)O)c2)c2ccccc21	39.6*	4.9	-5.8	-40.1	0.3	1.3
OCCCc1nc2n(n1)C(c1cccs1)C=C(c1ccccc1)N2 (stereo not given)	.	.	78.3*	.	-48.8	.
Cn1c2c(c(=O)n3ncnc13)CCCC2	1.2	2.5	16.9*	0.8	0.1	-0.2
COc1ccc(-c2nc3c(C)cc(Br)cn3c2Cc2ccsc2)cc1OC	4.4	.	.	12.8	.	23.7
